Experimental data of several laboratories.
Compare with care: the assays were run in different laboratories.
MAST1: Microtubule-associated serine/threonine-protein kinase 1 (MAST1, Homo sapiens, UniProt Q9Y2H9)
SMARCA2: SWI/SNF-related matrix-associated actin-dependent regulator of chromatin subfamily A member 2 (SMARCA2, Homo sapiens, UniProt P51531)
BRAF V600E: Serine/threonine-protein kinase B-raf (BRAF, Homo sapiens, UniProt P15056, V600E)
PADI2: Protein-arginine deiminase type-2 (PADI2, Homo sapiens, UniProt Q9Y2J8)
BPTF: Nucleosome-remodeling factor subunit BPTF (BPTF, Homo sapiens, UniProt Q12830)
DRD2: D(2) dopamine receptor (DRD2, Homo sapiens, UniProt P14416)
Blk: Tyrosine-protein kinase Blk (Blk, Mus musculus, UniProt P16277)

For `Cc1ccc(NC(=O)c2ccc(C)c(C(F)(F)F)c2)cc1C#Cc1nn(C2CCC(O)CC2)c2ncnc(N)c12` (centres unmarked), the remaining signal was 49% (Dual specificity mitogen-activated protein kinase kinase 4 (Map2k4, Mus musculus, UniProt P47809); cell-free assay; 10 µM).
`Cc1cc(=O)oc2cc(NC(=O)[C@@H](N)CCCNC(=N)N)ccc12` gave a Km of 88 µM (Endoplasmic reticulum aminopeptidase 2 (ERAP2, Homo sapiens, UniProt Q6P179); enzyme activity, substrate).
The remaining activity of `Cc1ccc(C(=O)Nc2ccc(CN3CCN(C)CC3)c(C(F)(F)F)c2)cc1C#Cc1cnc2cccnn12` is reported as 95% (MAST1; enzyme activity, inhibitor; 23.5 nM).
The ΔTm of `CC1(c2ccccc2)COCC(N)=N1` (centres unmarked) is reported as 2.78 °C (Beta-secretase 1 (BACE1, Homo sapiens, UniProt P56817); thermal stability, DSF; 2.1 mM, pH 5.4).
`CCC(/C=C1\CCn2c1nc(=O)c1ccc(OC)cc12)CC` has a ΔTm of 0 °C (SMARCA2; thermal stability, DSF; 100 µM).
The inhibition of `CC(C)(C)c1nc(-c2cccc(NS(=O)(=O)c3c(F)cccc3F)c2F)c(-c2ccnc(N)n2)s1` is reported as 95% (BRAF V600E; enzyme activity, inhibitor, ATP luminescence; 10 µM).
`N=C(CF)NCCC[C@H](NC(=O)c1ccccc1C(=O)O)c1nn[nH]n1` has a kinact/KI of 42.5 M⁻¹ s⁻¹ (PADI2; enzyme activity, inhibitor).
`Cc1cc2c(cc1N1C(=O)c3cccc4c(Cl)ccc(c34)C1=O)n(C)c(=O)n2C` gave a ΔTm of 0 °C (BPTF; thermal stability, DSF; 10 µM).
The ΔTm of `CCC(/C=C1\CCn2c1nc(=O)c1ccc(O)cc12)CC` is reported as -0.07 °C (SMARCA2; thermal stability, DSF; 100 µM).
`N=C(CF)NCCC[C@H](NC(=O)c1ccc(-c2ccccc2)cc1)c1nn[nH]n1` has a kinact/KI of 17.2 M⁻¹ s⁻¹ (PADI2; enzyme activity, inhibitor).
The ΔTm of `O=c1nc2n(c3cccc(Cl)c13)CC/C2=C\c1ccccc1` is reported as 2.14 °C (SMARCA2; thermal stability, DSF; 100 µM).
For `Cc1ccc(C(CS(=O)(=O)c2ccccc2)=NNc2nc(C)c(N=Nc3ccccc3)s2)cc1`, the inhibition was 42% (BRAF V600E; enzyme activity, inhibitor, ATP luminescence; 0.1 µM).
The kinact/KI of `CC(C)(C)n1nnc([C@H](CCCNC(=N)CF)NC(=O)c2ccccc2C(=O)O)n1` is reported as 2020 M⁻¹ s⁻¹ (PADI2; enzyme activity, inhibitor).
`Nc1ncnc2occ(-c3ccc(NC(=O)Nc4cc(C(F)(F)F)ccc4F)cc3)c12` gave a remaining signal of 11% (Epidermal growth factor receptor (EGFR, Homo sapiens, UniProt P00533, G719S); cell-free assay; 20 µM).
The inhibition of `COc1ccc(S(N)(=O)=O)cc1C(=O)NCCCN1CCN(c2ccccc2OC)CC1` is reported as 62.4% (DRD2; enzyme activity, inhibitor; 10 µM).
With `Cc1ccc(C(CS(=O)(=O)c2ccccc2)=NN=C2N=C(c3ccc(C)cc3)CS2)cc1` the inhibition was 43% (BRAF V600E; enzyme activity, inhibitor, ATP luminescence; 0.1 µM).
`CCC(/C=C1\CCn2c1nc(=O)c1c(Cl)c(Cl)ccc12)CC` gave a ΔTm of 2.86 °C (SMARCA2; thermal stability, DSF; 100 µM).
`N=C(CCl)NCCC[C@H](NC(=O)c1ccccc1)c1nn[nH]n1` gave a kinact/KI of 14.5 M⁻¹ s⁻¹ (PADI2; enzyme activity, inhibitor).
`Fc1cccc(-n2cnc3c(NCc4nc5c(F)c(F)ccc5[nH]4)nc(N4CCOCC4)nc32)c1` has a binding vs control of 23% (MAST1; binding, competition with immobilised ligand; 10 µM).
`CCC(CC)C1CC12CCn1c2nc(=O)c2c(Cl)cccc21` (centres unmarked) has a ΔTm of 1.4 °C (SMARCA2; thermal stability, DSF; 100 µM).
`CC(=O)N[C@H]1CSSC[C@@H](C(=O)N[C@@H](Cc2c[nH]c3ccccc23)C(N)=O)NC(=O)[C@H](Cc2ccccc2)NC(=O)[C@H](CCCNC(=N)N)NC1=O` has an inhibition of 42% (Melanocortin receptor 3 (MC3R, Homo sapiens, UniProt P41968); ligand displacement, radioligand; 10 µM, 40 min).
`CC(C)(C)n1nnc([C@H](CCCNC(=N)CCl)NC(=O)c2ccc(-c3ccccc3)cc2)n1` gave a kinact/KI of 182 M⁻¹ s⁻¹ (PADI2; enzyme activity, inhibitor).
For `CCC(/C=C1\CCn2c1nc(=O)c1cc(Cl)ccc12)CC`, the ΔTm was -0.49 °C (SMARCA2; thermal stability, DSF; 100 µM).
`C[S+]([O-])c1ccc(-c2nc(-c3ccncc3)c(-c3ccc(F)cc3)[nH]2)cc1` (centres unmarked) has a ΔTm of 0.89 °C (BPTF; thermal stability, DSF; 10 µM).
For `Cc1cnc(NC2CCOCC2)nc1-n1cnc(C(=O)NC(CN)c2cc(F)cc(Cl)c2)c1` (centres unmarked), the remaining activity was 106% (Blk; enzyme activity, inhibitor, radiometric; 1 µM).
`Cc1cnc(Nc2ccc(OCCN3CCCC3)cc2)nc1Nc1cccc(S(=O)(=O)NC(C)(C)C)c1` has a ΔTm of 0.8 °C (BPTF; thermal stability, DSF; 10 µM).
`Cc1ccc(C(CS(=O)(=O)c2ccccc2)=NNc2nc(-c3ccc(OCCCCOc4ccc(-c5csc(NN=C(CS(=O)(=O)c6ccccc6)c6ccc(C)cc6)n5)cc4)cc3)cs2)cc1` has an inhibition of 91% (BRAF V600E; enzyme activity, inhibitor, ATP luminescence; 10 µM).
`NCCCC[C@H](NC(=O)[C@@H]1CCCN1C(=O)[C@@H]1CSSC[C@H](N)C(=O)N[C@@H](Cc2ccc(O)cc2)C(=O)N[C@@H](Cc2ccccc2)C(=O)N[C@@H](CCC(N)=O)C(=O)N[C@@H](CC(N)=O)C(=O)N1)C(=O)NCC(N)=O` has an Emax of roughly 100% (Vasopressin V2 receptor (AVPR2, Homo sapiens, UniProt P30518); cAMP, agonist, TR-FRET; CHO-K1).
With `NS(=O)(=O)c1ccc(Nc2nc(-c3ccc(F)cc3)c3ccccc3n2)cc1` the remaining binding was 74% (SMARCA2; binding, competition with immobilised ligand; 1 µM).
With `Oc1ccc(-c2nc(-c3ccncc3)c(-c3ccc(F)cc3)[nH]2)cc1` the ΔTm was 0.56 °C (SMARCA2; thermal stability, DSF; 10 µM).
The inhibition of `COc1cc(CNCCc2c[nH]c3ccccc23)cc(Cl)c1OCC(N)=O` is reported as 30.3% (DRD2; enzyme activity, inhibitor; 10 µM).
For `Cc1ccc(C(CS(=O)(=O)c2ccccc2)=NNC2=NC(=O)C(=NNc3ccc([N+](=O)[O-])cc3)S2)cc1`, the inhibition was 72% (BRAF V600E; enzyme activity, inhibitor, ATP luminescence; 1 µM).
`CC/C=C1\CCn2c1nc(=O)c1c(Cl)cccc12` has a ΔTm of -1.47 °C (SMARCA2; thermal stability, DSF; 100 µM).
For `Cc1ccc(C(CS(=O)(=O)c2ccccc2)=NNc2nc(C)c(N=Nc3cccc(C)c3)s2)cc1`, the inhibition was 92% (BRAF V600E; enzyme activity, inhibitor, ATP luminescence; 10 µM).
With `CCCOc1ccc(OC)c(F)c1C(=O)c1ccc(C(=O)N[C@@H]2CNC[C@H]2NC(=O)c2ccc3[nH]ncc3c2)cc1` the remaining activity was 42% (Blk; enzyme activity, inhibitor; 10 µM).
The inhibition of `Cc1ccc(Nc2nccc(N(C)c3ccc4c(C)n(C)nc4c3)n2)cc1S(N)(=O)=O` is reported as 9% (Blk; enzyme activity, inhibitor; 0.3 µM).
`CCC(CC)CC1CCn2c1nc(=O)c1c(Cl)cccc12` (racemic) has a ΔTm of 1.33 °C (SMARCA2; thermal stability, DSF; 100 µM).
The inhibition of `Cc1ccc(C(CS(=O)(=O)c2ccccc2)=NNC(N)=S)cc1` is reported as 88% (BRAF V600E; enzyme activity, inhibitor, ATP luminescence; 10 µM).
